Values after ≈ are worked out from the molar mass of the structure shown.
Tests used:
Type in all cases: functional
Staphylococcus aureus [1] = experiment: Antibacterial activity against methicillin-resistant Staphylococcus aureus NRS123 USA400 after 18 to 24 hrs by broth microdilution assay
Method in brief: (§1)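 CLSI broth microdilution with modifications. Bacteria cultured in TSB and exposed to compounds or control antibiotics in triplicate. Plates incubated aerobically at 37 °C for 18–24 h. MIC is the lowest concentration preventing visible growth.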

Staphylococcus aureus [2] = experiment: Antibacterial activity against methicillin-resistant Staphylococcus aureus NRS119 after 18 to 24 hrs by broth microdilution assay; method in brief: as §1
Staphylococcus aureus [3] = experiment: Antibacterial activity against methicillin-resistant Staphylococcus aureus USA300 NRS384 after 18 to 24 hrs by broth microdilution assay; method in brief: as §1
Staphylococcus aureus [4] = experiment: Antibacterial activity against vancomycin-resistant Staphylococcus aureus VRS10 after 18 to 24 hrs by broth microdilution assay; method in brief: as §1
Klebsiella pneumoniae = experiment: Antibacterial activity against Klebsiella pneumoniae ATCC BAA-1705 after 18 to 24 hrs by broth microdilution assay
Method in brief: (§2)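 Broth microdilution MIC per CLSI guidelines with modifications. Bacteria grown in TSB and exposed to compounds or control antibiotics in triplicate. Plates incubated aerobically at 37 °C for 18–24 h. MIC taken as the lowest concentration with no visible growth.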

Enterococcus faecium = experiment: Antibacterial activity against vancomycin-resistant Enterococcus faecium ATCC 700221 after 18 to 24 hrs by broth microdilution assay
Method in brief: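 Broth microdilution per CLSI with modifications. Cultured in BHI and exposed to compounds in triplicate. Incubated aerobically at 37 °C for 18–24 h. MIC read as the lowest concentration with no visible growth.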

[5] = tested on: Staphylococcus epidermidis; experiment: Antibacterial activity against methicillin-resistant Staphylococcus epidermidis NRS101 after 18 to 24 hrs by broth microdilution assay; method in brief: as §1
Staphylococcus aureus [6] = experiment: Antibacterial activity against methicillin-sensitive Staphylococcus aureus NRS107 after 18 to 24 hrs by broth microdilution assay; method in brief: as §1
Acinetobacter baumannii = experiment: Antibacterial activity against Acinetobacter baumannii BAA1605 after 18 to 24 hrs by broth microdilution assay; method in brief: as §2
Staphylococcus aureus [7] = experiment: Antibacterial activity against methicillin-resistant Staphylococcus aureus NRS385 USA500 after 18 to 24 hrs by broth microdilution assay; method in brief: as §1
Streptococcus pneumoniae = experiment: Antibacterial activity against penicillin-resistant Streptococcus pneumoniae ATCC 700677 after 18 to 24 hrs by broth microdilution assay
Method in brief: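 CLSI broth microdilution with modifications. Bacteria exposed to compounds in triplicate and incubated at 37 °C with 5% CO₂ for 18–24 h. MIC is the lowest concentration preventing visible growth.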

Staphylococcus aureus [8] = experiment: Antibacterial activity against vancomycin-resistant Staphylococcus aureus VRS11a after 18 to 24 hrs by broth microdilution assay; method in brief: as §1
Pseudomonas aeruginosa = experiment: Antibacterial activity against Pseudomonas aeruginosa ATCC 15442 after 18 to 24 hrs by broth microdilution assay; method in brief: as §2
Enterobacter cloacae = experiment: Antibacterial activity against Enterobacter cloacae BAA1134 after 18 to 24 hrs by broth microdilution assay; method in brief: as §2

Q: Which MIC (Staphylococcus aureus [1]) does the source give for `N#Cc1ccc(/C=C/c2ccccc2C#N)cc1` here?
A: 16 µM (≈ 3.68 µg/mL)

Q: How did the MIC (Staphylococcus aureus [2]) turn out when `N#Cc1ccccc1/C=C/c1ccccc1` was run?
A: 4 µM (≈ 0.821 µg/mL)

Q: And the MIC (Staphylococcus aureus [3])?
A: 4 µM (≈ 0.821 µg/mL)

Q: `N#Cc1ccc(CCc2ccncc2)cc1` was tested. Which MIC (Staphylococcus aureus [1]) did it give?
A: 64 µM (≈ 13.3 µg/mL)

Q: `N#Cc1ccc(/C=C/c2ccc3ccccc3n2)cc1` was tested. Which MIC (Staphylococcus aureus [2]) did it give?
A: 4 µM (≈ 1.03 µg/mL)

Q: What about the MIC (Staphylococcus aureus [4]) of the same compound?
A: 32 µM (≈ 8.2 µg/mL)

Q: And the MIC (Staphylococcus aureus [1])?
A: 8 µM (≈ 2.05 µg/mL)

Q: And the MIC (Staphylococcus aureus [3])?
A: 4 µM (≈ 1.03 µg/mL)

Q: For `COc1ccc(/C=C/c2ccc(C#N)cc2)cc1`, which MIC (Staphylococcus aureus [1]) is on record?
A: 32 µM (≈ 7.53 µg/mL)

Q: With `COc1cc(/C=C/c2ccc(C#N)cc2)cc(OC)c1` as the compound, how does the MIC (Staphylococcus aureus [1]) read?
A: 64 µM (≈ 17 µg/mL)

Q: What does the source list for `CN[C@H](CC(C)C)C(=O)N[C@H]1C(=O)N[C@@H](CC(N)=O)C(=O)N[C@H]2C(=O)N[C@H]3C(=O)N[C@H](C(=O)N[C@H](C(=O)O)c4cc(O)cc(O)c4-c4cc3ccc4O)[C@H](O)c3ccc(c(Cl)c3)Oc3cc2cc(c3O[C@@H]2O[C@H](CO)[C@@H](O)[C@H](O)[C@H]2O[C@H]2C[C@](C)(N)[C@H](O)[C@H](C)O2)Oc2ccc(cc2Cl)[C@H]1O` [VANCOMYCIN]?
A: MIC (Klebsiella pneumoniae): > 64 µM; MIC (Enterococcus faecium): > 64 µM; MIC [5]: 4 µM (≈ 5.8 µg/mL); MIC (Staphylococcus aureus [6]): 1 µM (≈ 1.45 µg/mL); MIC (Acinetobacter baumannii): 32 µM (≈ 46.4 µg/mL); MIC (Staphylococcus aureus [2]): 1 µM (≈ 1.45 µg/mL); MIC (Staphylococcus aureus [4]): > 64 µM; MIC (Staphylococcus aureus [7]): 1 µM (≈ 1.45 µg/mL); MIC (Staphylococcus aureus [1]): 1 µM (≈ 1.45 µg/mL); MIC (Streptococcus pneumoniae): 1 µM (≈ 1.45 µg/mL); MIC (Staphylococcus aureus [3]): 1 µM (≈ 1.45 µg/mL); MIC (Staphylococcus aureus [8]): > 64 µM; MIC (Pseudomonas aeruginosa): > 64 µM; MIC (Enterobacter cloacae): > 64 µM

Q: How did the MIC (Staphylococcus aureus [1]) turn out when `N#Cc1ccc(/C=C/c2ccc(F)cc2)cc1` was run?
A: 64 µM (≈ 14.3 µg/mL)

Q: How did the MIC (Staphylococcus aureus [1]) turn out when `N#Cc1ccc(/C=C/c2ccc(Cl)c(Cl)c2)cc1` was run?
A: > 64 µM

Q: For `N#Cc1ccc(CCc2ccccc2C#N)cc1`, which MIC (Staphylococcus aureus [1]) is on record?
A: > 64 µM

Q: Which MIC (Staphylococcus aureus [1]) does the source give for `N#Cc1ccc(CCc2ccccn2)cc1` here?
A: > 64 µM

Q: How did the MIC (Staphylococcus aureus [1]) turn out when `N#Cc1ccc(/C=C/c2ccnc3ccccc23)cc1` was run?
A: > 64 µM
